Measured values taken from ChEMBL document CHEMBL1153096, “Properly substituted 1,4-dioxane nucleus favours the selective M3 muscarinic receptor activation” (Bioorg Med Chem, 2009).
Activity calls are given as the source filed them. The rule behind the calls is not given here.

What was measured:
[1] = molecular target: T1, Muscarinic acetylcholine receptor M2 (Homo sapiens, UniProt P08172); assay: Displacement of [3H]NMS from human muscarinic M2 receptor expressed in CHO cells by microplate scintillation counting; type: cell-based
T1 sequence (P08172 whole entry): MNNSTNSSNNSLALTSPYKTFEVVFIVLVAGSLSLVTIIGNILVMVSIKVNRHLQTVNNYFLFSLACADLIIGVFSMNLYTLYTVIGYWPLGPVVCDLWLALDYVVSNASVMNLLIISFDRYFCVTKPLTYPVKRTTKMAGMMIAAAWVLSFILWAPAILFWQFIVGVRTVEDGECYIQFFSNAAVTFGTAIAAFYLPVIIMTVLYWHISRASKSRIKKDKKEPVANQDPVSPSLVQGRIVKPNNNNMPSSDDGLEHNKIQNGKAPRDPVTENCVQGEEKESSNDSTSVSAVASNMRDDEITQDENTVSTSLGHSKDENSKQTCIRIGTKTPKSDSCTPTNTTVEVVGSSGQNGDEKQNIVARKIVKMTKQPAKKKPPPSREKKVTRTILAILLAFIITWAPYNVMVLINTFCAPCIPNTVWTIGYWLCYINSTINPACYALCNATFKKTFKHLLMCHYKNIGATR

[2] = molecular target: T2, Muscarinic acetylcholine receptor M4 (Homo sapiens, UniProt P08173); assay: Displacement of [3H]NMS from human muscarinic M4 receptor expressed in CHO cells by microplate scintillation counting; type: cell-based
T2 sequence (P08173 whole entry): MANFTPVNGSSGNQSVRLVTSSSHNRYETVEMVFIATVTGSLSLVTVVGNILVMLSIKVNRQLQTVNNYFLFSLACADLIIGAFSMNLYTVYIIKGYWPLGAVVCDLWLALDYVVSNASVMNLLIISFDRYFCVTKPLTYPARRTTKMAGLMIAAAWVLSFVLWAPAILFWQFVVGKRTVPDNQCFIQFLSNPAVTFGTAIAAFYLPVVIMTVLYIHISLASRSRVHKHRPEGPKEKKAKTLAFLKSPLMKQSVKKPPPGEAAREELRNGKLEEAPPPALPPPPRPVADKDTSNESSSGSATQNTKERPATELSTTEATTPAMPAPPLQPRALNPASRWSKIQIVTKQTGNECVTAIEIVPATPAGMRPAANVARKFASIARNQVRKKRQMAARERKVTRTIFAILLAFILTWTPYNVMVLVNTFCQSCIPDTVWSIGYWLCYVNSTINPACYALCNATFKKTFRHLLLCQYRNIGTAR

[3] = molecular target: T3, Muscarinic acetylcholine receptor M5 (Homo sapiens, UniProt P08912); assay: Displacement of [3H]NMS from human muscarinic M5 receptor expressed in CHO cells by microplate scintillation counting; type: cell-based
T3 sequence (P08912 whole entry): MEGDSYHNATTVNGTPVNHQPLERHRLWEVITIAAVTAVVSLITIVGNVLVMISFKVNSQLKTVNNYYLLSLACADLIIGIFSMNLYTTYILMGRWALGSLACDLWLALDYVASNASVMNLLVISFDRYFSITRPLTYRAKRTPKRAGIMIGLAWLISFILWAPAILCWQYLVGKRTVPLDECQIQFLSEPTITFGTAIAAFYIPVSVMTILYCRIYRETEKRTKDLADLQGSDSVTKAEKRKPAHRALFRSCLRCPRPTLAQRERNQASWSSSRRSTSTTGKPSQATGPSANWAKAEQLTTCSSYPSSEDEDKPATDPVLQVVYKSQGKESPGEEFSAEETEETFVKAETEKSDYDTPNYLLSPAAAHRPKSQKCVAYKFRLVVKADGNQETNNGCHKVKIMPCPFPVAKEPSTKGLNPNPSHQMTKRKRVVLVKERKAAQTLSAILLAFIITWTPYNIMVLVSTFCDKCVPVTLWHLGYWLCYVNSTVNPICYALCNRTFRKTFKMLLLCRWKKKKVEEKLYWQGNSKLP

Oryctolagus cuniculus [4] = species: Oryctolagus cuniculus; assay: Intrinsic activity at muscarinic M1 receptor in New Zealand White rabbit vas deferens assessed as inhibition of electrically-stimulated muscle contraction relative to McN-A-343; type: tissue-based
In short: (§1)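 Prostatic portion of male-free-listed New Zealand white rabbit (3.0-3.5 kg, fasted 24 h) vas deferens in modified Krebs, 31 °C, 95% O2-5% CO2; 45 min stabilisation, field stimulation 2 Hz, 5 ms, 5 V; isometric recording. Cumulative concentration-response curves; pD2 by linear regression; intrinsic activity as fraction of McN-A-343 maximum; means ± SEM of four to six experiments.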

[5] = (§2) Agonist activity at muscarinic M1 receptor in New Zealand White rabbit vas deferens assessed as inhibition of electrically-stimulated muscle contraction; type: functional, Oryctolagus cuniculus; in short: as §1
Cavia porcellus [6] = species: Cavia porcellus; assay: Intrinsic activity at muscarinic M2 receptor in guinea pig atrium assessed as inhibition of electrically-stimulated muscle contraction relative to bathanecol; type: tissue-based; conditions: Cardiac atrium
[7] = molecular target: Muscarinic acetylcholine receptor M3 (Cavia porcellus) (UniProt Q8VH26); assay: Agonist activity at muscarinic M3 receptor in guinea pig ileum assessed as inhibition of electrically-stimulated muscle contraction; type: functional, tissue-based
Sequence of Muscarinic acetylcholine receptor M3 (Cavia porcellus) (Q8VH26 1-587): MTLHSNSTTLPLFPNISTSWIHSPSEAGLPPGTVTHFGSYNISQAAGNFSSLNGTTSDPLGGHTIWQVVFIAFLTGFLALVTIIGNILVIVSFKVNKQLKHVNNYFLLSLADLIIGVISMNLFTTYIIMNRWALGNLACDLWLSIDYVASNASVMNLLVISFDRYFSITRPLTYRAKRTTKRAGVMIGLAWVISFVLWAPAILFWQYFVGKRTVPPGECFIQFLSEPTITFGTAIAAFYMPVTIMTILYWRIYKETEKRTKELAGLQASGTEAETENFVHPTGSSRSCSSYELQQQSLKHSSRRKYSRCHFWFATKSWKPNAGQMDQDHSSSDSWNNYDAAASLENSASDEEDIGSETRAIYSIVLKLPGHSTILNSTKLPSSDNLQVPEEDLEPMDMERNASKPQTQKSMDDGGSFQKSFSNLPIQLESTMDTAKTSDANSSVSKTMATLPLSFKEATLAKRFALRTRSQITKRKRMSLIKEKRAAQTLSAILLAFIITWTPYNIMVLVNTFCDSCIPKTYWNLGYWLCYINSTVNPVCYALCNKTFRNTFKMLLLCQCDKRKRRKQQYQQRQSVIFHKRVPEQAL
In short: (§3)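 Male guinea pig (250-350 g, fasted 24 h) ileal segments 2-3 cm, 1.0 g tension, 37 °C, Krebs-Henseleit with carbogen; 45 min equilibration, isometric contractions. Cumulative agonist concentration-response curves; pD2 by linear regression; intrinsic activity relative to bethanechol maximum; means ± SEM of four to six experiments.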

Cavia porcellus [8] = species: Cavia porcellus; assay: Intrinsic activity at muscarinic M4 receptor in guinea pig lung assessed as inhibition of electrically-stimulated muscle contraction relative to bathanecol
In short: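 Male guinea pig peripheral lung strips (15 × 2 × 2 mm) from lower lobe, 0.3 g resting tension, 37 °C, Krebs-Henseleit with carbogen; 45 min equilibration, isometric contractions. Cumulative agonist concentration-response curves; pD2 by linear regression; intrinsic activity relative to bethanechol maximum; means ± SEM of four to six experiments.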

[9] = molecular target: T4, Muscarinic acetylcholine receptor M1 (Homo sapiens, UniProt P11229); assay: Displacement of [3H]NMS from human muscarinic M1 receptor expressed in CHO cells by microplate scintillation counting; type: cell-based
T4 sequence (P11229 whole entry): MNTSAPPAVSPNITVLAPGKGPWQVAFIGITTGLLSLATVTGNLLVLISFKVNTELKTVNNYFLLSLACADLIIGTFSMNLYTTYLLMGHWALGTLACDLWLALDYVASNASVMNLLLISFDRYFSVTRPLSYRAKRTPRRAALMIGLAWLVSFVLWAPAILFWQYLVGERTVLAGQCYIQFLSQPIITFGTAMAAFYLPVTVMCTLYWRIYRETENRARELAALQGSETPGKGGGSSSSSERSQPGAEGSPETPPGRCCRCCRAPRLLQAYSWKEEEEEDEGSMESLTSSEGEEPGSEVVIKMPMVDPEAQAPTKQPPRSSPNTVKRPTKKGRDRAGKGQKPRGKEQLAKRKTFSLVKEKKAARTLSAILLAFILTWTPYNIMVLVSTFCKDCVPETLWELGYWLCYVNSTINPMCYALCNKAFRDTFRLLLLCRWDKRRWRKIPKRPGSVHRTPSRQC

[10] = molecular target: Muscarinic acetylcholine receptor M3 (Homo sapiens, UniProt P20309); assay: Displacement of [3H]NMS from human muscarinic M3 receptor expressed in CHO cells by microplate scintillation counting; type: cell-based
Sequence of Muscarinic acetylcholine receptor M3 (P20309 whole entry): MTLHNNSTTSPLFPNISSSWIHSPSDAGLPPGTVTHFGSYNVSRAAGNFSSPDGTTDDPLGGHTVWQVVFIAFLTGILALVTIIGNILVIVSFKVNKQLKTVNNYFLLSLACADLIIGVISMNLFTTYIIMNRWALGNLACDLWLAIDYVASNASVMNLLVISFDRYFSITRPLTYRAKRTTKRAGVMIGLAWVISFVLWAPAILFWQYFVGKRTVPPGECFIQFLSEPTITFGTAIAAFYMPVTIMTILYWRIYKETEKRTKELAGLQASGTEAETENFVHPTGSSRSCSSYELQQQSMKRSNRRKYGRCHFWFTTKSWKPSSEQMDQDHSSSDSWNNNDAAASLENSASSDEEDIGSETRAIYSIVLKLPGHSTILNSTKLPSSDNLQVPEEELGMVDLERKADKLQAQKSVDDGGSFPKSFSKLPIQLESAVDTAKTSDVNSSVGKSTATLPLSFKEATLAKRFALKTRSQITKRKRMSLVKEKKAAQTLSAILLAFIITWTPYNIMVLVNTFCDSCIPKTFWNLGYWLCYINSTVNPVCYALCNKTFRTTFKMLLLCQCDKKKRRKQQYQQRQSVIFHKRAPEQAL

Oryctolagus cuniculus [11] = species: Oryctolagus cuniculus; assay: as §2; type: functional; in short: as §1
[12] = molecular target: Muscarinic acetylcholine receptor M3 (Cavia porcellus) (UniProt Q8VH26); assay: Intrinsic activity at muscarinic M3 receptor in guinea pig ileum assessed as inhibition of electrically-stimulated muscle contraction relative to bathanecol; type: tissue-based; in short: as §3
[13] = Agonist activity at muscarinic M2 receptor in guinea pig atrium assessed as inhibition of electrically-stimulated muscle contraction; type: functional, Cavia porcellus, Cardiac atrium
Cavia porcellus [14] = species: Cavia porcellus; assay: Antagonist activity at muscarinic M4 receptor in guinea pig lung assessed as effect on muscle contraction up to 10 uM; type: functional
Oryctolagus cuniculus [15] = species: Oryctolagus cuniculus; assay: Antagonist activity at muscarinic M1 receptor in New Zealand White rabbit vas deferens assessed as effect on muscle contraction up to 30 uM; type: functional, tissue-based
Cavia porcellus [16] = species: Cavia porcellus; assay: Antagonist activity at muscarinic M2 receptor in guinea pig atrium assessed as effect on muscle contraction up to 10 uM; type: functional, tissue-based; conditions: Cardiac atrium
[17] = Agonist activity at muscarinic M4 receptor in guinea pig lung assessed as inhibition of electrically-stimulated muscle contraction; type: functional, Cavia porcellus
Oryctolagus cuniculus [18] = species: Oryctolagus cuniculus; conditions: New Zealand White, Vas deferens
Cavia porcellus [19] = species: Cavia porcellus; assay: Selectivity ratio of pD2 for guinea pig muscarinic M3 receptor to pD2 for guinea pig muscarinic M2 receptor
Cavia porcellus [20] = species: Cavia porcellus; assay: Selectivity ratio of pD2 for guinea pig muscarinic M4 receptor to pD2 for guinea pig muscarinic M3 receptor
Cavia porcellus [21] = species: Cavia porcellus; conditions: Cardiac atrium
[22] = molecular target: Muscarinic acetylcholine receptor M3 (Cavia porcellus) (UniProt Q8VH26); conditions: Ileum

SMILES | Ki [1] | Ki [2] | Ki [3] | Intrinsic activity (Cavia porcellus [6]) | pD2 [7] | Intrinsic activity (Cavia porcellus [8]) | Ki [9] | Ki [10] | pD2 (Oryctolagus cuniculus [11]) | Intrinsic activity [12] | pD2 [13] | pKb (Oryctolagus cuniculus [15]) | pD2 [17] | further results
C[C@@H]1COC[C@@H](C[N+](C)(C)C)O1.[I-] | 4.9 µM | 87.1 µM | 67.6 µM | 1 | 6.02 | 1 | – | – | – | – | – | – | – | Intrinsic activity (Oryctolagus cuniculus [4]): 1; pD2 [5]: 5.08
CC1(C)OC[C@@H](C[N+](C)(C)C)OC1(C)C.[I-] | 46.8 µM | 53.7 µM | 66.1 µM | 0.71 | 5.09 | – | > 100 µM | 40.7 µM | inactive | 0.93 | 5.12 | inactive | – | pKb (Cavia porcellus [14]): inactive
CC1(C)CO[C@H](C[N+](C)(C)C)CO1.[I-] | 95.5 µM | > 100 µM | > 100 µM | – | 4.91 | 0.22 | > 100 µM | 77.6 µM | inactive | 0.68 | – | inactive | 4.85 | pKb (Cavia porcellus [16]): inactive
C[N+](C)(C)CC#CCOC(=O)Nc1cccc(Cl)c1.[Cl-] | – | – | – | – | – | – | – | – | – | – | – | – | – | pD2 [5]: 6.4
C[C@H]1COC[C@@H](C[N+](C)(C)C)O1.[I-] (relative stereo) | 1.58 µM | 11.5 µM | 7.76 µM | 1 | 7.34 | – | – | – | – | – | – | – | – | Intrinsic activity (Oryctolagus cuniculus [4]): 1; pD2 [5]: 5.65
C[C@H]1CO[C@H](C[N+](C)(C)C)CO1.[I-] (relative stereo) | 17.4 µM | > 100 µM | 63.1 µM | 0.95 | – | 0.57 | > 100 µM | 44.7 µM | inactive | 1 | – | – | 5.08 | pKb (Oryctolagus cuniculus [18]): inactive
C[C@@H]1OC[C@@H](C[N+](C)(C)C)OC1(C)C.[I-] (relative stereo) | 33.9 µM | 30.2 µM | 16.6 µM | 0.46 | 5.7 | – | 38 µM | 10.5 µM | – | 0.66 | 4.99 | – | – | pKb (Cavia porcellus [14]): inactive
C[C@@H]1OC[C@@H](C[N+](C)(C)C)O[C@@H]1C.[I-] (relative stereo) | 89.1 µM | > 100 µM | > 100 µM | 0.27 | 4.91 | – | > 100 µM | > 100 µM | inactive | 0.85 | 5.04 | inactive | – | pKb (Cavia porcellus [14]): inactive
C[C@H]1OC[C@@H](C[N+](C)(C)C)O[C@@H]1C.[I-] (relative stereo) | 16.6 µM | > 100 µM | > 100 µM | 0.89 | 6.7 | 0.65 | > 100 µM | > 100 µM | – | 1.18 | 5.01 | – | 4.59 | Selectivity ratio (Cavia porcellus [19]): 49; Selectivity ratio (Cavia porcellus [20]): 141
C[C@@H]1CO[C@H](C[N+](C)(C)C)CO1.[I-] (relative stereo) | 11.2 µM | 93.3 µM | 93.3 µM | 1 | – | 0.55 | > 100 µM | 66.1 µM | inactive | 1 | – | – | – | pKb (Oryctolagus cuniculus [18]): inactive
C[C@H]1O[C@H](C[N+](C)(C)C)COC1(C)C (relative stereo) | 72.4 µM | 87.1 µM | 83.2 µM | – | inactive | – | 95.5 µM | 46.8 µM | inactive | – | – | inactive | – | pKb (Cavia porcellus [16]): inactive; pKb (Cavia porcellus [14]): inactive; pKb (Cavia porcellus [21]): inactive; pKb [22]: inactive
C[C@@H]1OC[C@@H](C[N+](C)(C)C)O[C@H]1C.[I-] (relative stereo) | 13.8 µM | 30.9 µM | 15.5 µM | 0.8 | 6.95 | 0.35 | 24.5 µM | 11 µM | inactive | 0.88 | 4.93 | inactive | 5.08 | Selectivity ratio (Cavia porcellus [19]): 105; Selectivity ratio (Cavia porcellus [20]): 74
C[C@@H]1O[C@H](C[N+](C)(C)C)CO[C@@H]1C.[I-] (relative stereo) | 20 µM | > 100 µM | 97.7 µM | 0.91 | 5.27 | 0.5 | > 100 µM | > 100 µM | – | 1 | 5.18 | – | 5 | –
CC(C[N+](C)(C)C)OC(N)=O.[Cl-] (configuration not stated) [BETHANECHOL CHLORIDE] | – | – | – | – | 6.16 | – | – | – | – | – | 5.88 | – | 5.01 | –
